Data reported in ChEMBL document CHEMBL1155469, “Peptide nucleic acids conjugated to short basic peptides show improved pharmacokinetics and antisense activity in adipose tissue” (J Med Chem, 2010).
Calls of active or inactive are those of the source. The rule behind the calls is not given here.

What was measured:
Mus musculus [1] = experiment: Inhibition of PTEN expression in Balb/C mouse white adipose tissue assessed as reduction of full length transcript at 10 to 40 mg/kg, ip administered thrice a week for 2 weeks measured 48 hrs after last dose […]; assay type: functional, organism-based
Mus musculus [2] = experiment: Inhibition of PTEN expression in Balb/C mouse kidney at 10 to 40 mg/kg, ip administered thrice a week for 2 weeks measured 48 hrs after last dose
Mus musculus [3] = experiment: Toxicity in Balb/C mouse assessed as change in serum bilirubin levels at 10 to 40 mg/kg, ip administered thrice a week for 2 weeks measured 48 hrs after last dose; assay type: organism-based; set-up: dose 10-40 mg/kg, route intraperitoneal; conditions: in vivo
Summary of the method: (§1)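 Male Balb/c mice, 6–8 wk, n=4/group, received compound i.p. in PBS (10 ul/g) 3x/wk for 2 wk. Body weight was monitored throughout. At 48 h after the last dose, mice were anesthetized with isoflurane and bled by cardiac puncture. Serum AST, ALT, BUN, bilirubin, glucose and triglycerides were compared with the saline group. ALT rise below 2x normal was counted as absent.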

[4] = Drug level in Balb/C mouse liver at 40 mg/kg, ip administered thrice a week for 2 weeks measured 48 hrs after last dose; assay type: ADME, organism-based; set-up: dose 40 mg/kg, route intraperitoneal; conditions: read-out: Drug uptake
Summary of the method: (§2)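 Male Balb/c mice, 6–8 wk, n=4/group, dosed i.p. in PBS 3x/wk for 2 wk at 40 mg/kg and killed 48 h after the last dose. Liver, kidney and adipose tissue were homogenized in SDS extraction buffer and diluted to 0.2 mg tissue/mL. They were hybridized with a digoxigenin/biotin cutting probe, captured on NeutrAvidin, and digested with nuclease S1. Anti-digoxigenin-AP fluorescence was read and quantified against a 0.1–100 nM standard ladder, in quadruplicate.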

Mus musculus [5] = experiment: Toxicity in Balb/C mouse assessed as change in body weight at 10 to 40 mg/kg, ip administered thrice a week for 2 weeks measured 48 hrs after last dose; assay type: organism-based; set-up: dose 10-40 mg/kg, route intraperitoneal; conditions: in vivo; summary of the method: as §1
Mus musculus [6] = experiment: Inhibition of PTEN expression in Balb/C mouse liver at 10 to 40 mg/kg, ip administered thrice a week for 2 weeks measured 48 hrs after last dose by Western blot analysis; assay type: functional, organism-based
Summary of the method: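 Male Balb/c mice, 6–8 wk, n=4/group, dosed i.p. in PBS 3x/wk for 2 wk and killed 48 h after the last dose. Tissue was homogenized in RIPA buffer with protease inhibitors, and protein was measured by Lowry assay. Lysates were run on 10% PAGE and blotted to PVDF. Blots were probed with rabbit anti-PTEN (1:1000) and HRP anti-rabbit (1:2500), with ECL detection.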

Mus musculus [7] = experiment: Toxicity in Balb/C mouse assessed as change in serum AST levels at 10 to 40 mg/kg, ip administered thrice a week for 2 weeks measured 48 hrs after last dose; assay type: organism-based; set-up: dose 10-40 mg/kg, route intraperitoneal; conditions: in vivo; summary of the method: as §1
Mus musculus [8] = experiment: Toxicity in Balb/C mouse assessed as change in blood urea nitrogen levels at 10 to 40 mg/kg, ip administered thrice a week for 2 weeks measured 48 hrs after last dose; assay type: organism-based; set-up: dose 10-40 mg/kg, route intraperitoneal; conditions: in vivo; summary of the method: as §1
Mus musculus [9] = experiment: Toxicity in Balb/C mouse assessed as change in serum ALT levels at 10 to 40 mg/kg, ip administered thrice a week for 2 weeks measured 48 hrs after last dose; assay type: organism-based; set-up: dose 10-40 mg/kg, route intraperitoneal; conditions: in vivo; summary of the method: as §1
Mus musculus [10] = experiment: Toxicity in Balb/C mouse assessed as change in serum triglyceride levels at 10 to 40 mg/kg, ip administered thrice a week for 2 weeks measured 48 hrs after last dose; assay type: organism-based; set-up: dose 10-40 mg/kg, route intraperitoneal; conditions: in vivo; summary of the method: as §1
Mus musculus [11] = experiment: Toxicity in Balb/C mouse assessed as change in serum glucose levels at 10 to 40 mg/kg, ip administered thrice a week for 2 weeks measured 48 hrs after last dose; assay type: organism-based; set-up: dose 10-40 mg/kg, route intraperitoneal; conditions: in vivo; summary of the method: as §1
[12] = Drug level in Balb/C mouse kidney at 40 mg/kg, ip administered thrice a week for 2 weeks measured 48 hrs after last dose; assay type: ADME, organism-based; set-up: dose 40 mg/kg, route intraperitoneal; conditions: read-out: Drug uptake; summary of the method: as §2
[13] = Drug level in Balb/C mouse adipose tissue at 40 mg/kg, ip administered thrice a week for 2 weeks measured 48 hrs after last dose; assay type: ADME, organism-based; set-up: dose 40 mg/kg, route intraperitoneal; conditions: read-out: Drug uptake; summary of the method: as §2

Cc1cn(CC(=O)N(CCNC(=O)CN(CCNC(=O)[C@H](CCCCN)N(CCNC(=O)[C@H](CCCCN)NC(=O)[C@@H](N)CCCCN)C(=O)Cn2cc(C)c(=O)[nH]c2=O)C(=O)Cn2ccc(N)nc2=O)CC(=O)NCCN(CC(=O)NCCN(CC(=O)NCCN(CC(=O)NCCN(CC(=O)NCCN(CC(=O)NCCN(CC(=O)NCCN(CC(=O)NCCN(CC(=O)NCCN(CC(=O)NCCN(CC(=O)NCCN(CC(=O)NCCN(CC(=O)NCCN(CC(=O)N[C@@H](CCCCN)C(N)=O)C(=O)Cn2cnc3c(N)ncnc32)C(=O)Cn2ccc(N)nc2=O)C(=O)Cn2cnc3c(N)ncnc32)C(=O)Cn2cc(C)c(=O)[nH]c2=O)C(=O)Cn2ccc(N)nc2=O)C(=O)Cn2cc(C)c(=O)[nH]c2=O)C(=O)Cn2cnc3c(N)ncnc32)C(=O)Cn2ccc(N)nc2=O)C(=O)Cn2cnc3c(N)ncnc32)C(=O)Cn2ccc(N)nc2=O)C(=O)Cn2cnc3c(=O)[nH]c(N)nc32)C(=O)Cn2cnc3c(N)ncnc32)C(=O)Cn2ccc(N)nc2=O)c(=O)[nH]c1=O
Activity (Mus musculus [1]): inactive | inhibition (Mus musculus [2]): inactive | Activity (Mus musculus [3]): Non-toxic | concentration at 48 h [4]: 28 µM | Activity (Mus musculus [5]): Non-toxic | inhibition (Mus musculus [6]): inactive | Activity (Mus musculus [7]): Non-toxic | Activity (Mus musculus [8]): Non-toxic | Activity (Mus musculus [9]): Non-toxic | Activity (Mus musculus [10]): Non-toxic | Activity (Mus musculus [11]): Non-toxic | concentration at 48 h [12]: 355 µM | concentration at 48 h [13]: 4 µM
